Compounds with a hit are over-represented: about 3.1% of the library has one in this group of screens.
HIV Env fusion = inhibitors of HIV-1 Env-driven cell-cell fusion, primary screen, HeLa-JRFL effector, CEM21 target cells, luciferase; inhibition, % at 12.3 µM; hit rate 1.1% among 360,000;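 active = mean replicate inhibition score of at least 50 and every replicate individually at or above 50; inconclusive = only one of the two criteria met; inactive = mean below 50 and not all replicates reaching 50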
FN deposition inh = inhibitors of fibronectin matrix deposition, primary screen, AH1F cells, Alexa488-fibronectin fluorescence, plate reader. AH1F fibroblasts, overnight. AID 743247, 2014. inhibition, % at 12.6 µM. hit rate 0.086% among 350,000;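 active = mean inhibition across replicates of 30% or more, regardless of how many single replicates reach that level; inconclusive = mean under 30% yet at least half of replicates reach 30%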
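material = AH1F fibroblast monolayer depositing Alexa488-labelled fibronectin into matrix | amount = 10000 AH1F cells/well | buffer or medium = DMEM plus 2% serum, read in PBS | incubation = 1 h cell adhesion before compound, then overnight fibronectin incubation | detection = fluorescence at 485 nm excitation, 525 nm emission | evaluation = percent inhibition as loss of matrix-bound fibronectin fluorescence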
PAX8 inh HTS = inhibitors of PAX8-driven TPO luciferase reporter, primary screen, RMG-I cells, single concentration | SteadyGlo, 24 h | inhibition, % at 12.6 µM | hit rate 1.2% among 360,000;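 active = mean replicate inhibition at least 60% with every replicate also reaching 60%; inconclusive = only one of the two criteria is met; inactive = mean below 60% and not all replicates reaching 60%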;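 also: luciferase light reporting Pax8 driven TPO promoter activity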
EWS-Fli block = EWS/Fli-driven NR0B1 reporter inhibitors, primary screen, A673 cells, NR0B1 luciferase, luminescence, MLPCN library. viability-normalised. inhibition, % at 12.6 µM. hit rate 0.67% among 350,000. AID 651661, 2012;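 active = mean inhibition of at least 50% after viability correction, with every replicate also passing that limit; inconclusive = mean reaches 50% but only one of two replicates passes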;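 also: firefly luciferase signal divided by Alamar Blue viability fluorescence both relative to DMSO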
PGC1a acetyl inh = inhibitors of PGC1a acetylation signal, primary screen, cell-based, U2OS, AlphaScreen, inhibitor mode; AlphaScreen anti-acetyl-lysine; with virally co-expressed GCN5 acetyltransferase; inhibition, % at 15.6 µM; hit rate 0.17% among 350,000;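 active = every replicate shows inhibition of at least 40%; inconclusive = mean inhibition at least 40% but some replicate below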
FGF22 binding = binders of human FGF22 protein, primary screen, FGF22 synaptogenesis inhibitor project, biophysical, thermal shift, single point | Fibroblast growth factor 22 (Homo sapiens), Q9HCT0 | recombinant FGF22 thermal shift, SYPRO orange fluorescence; percent of sucrose octasulfate shift, DMSO zero | activity (Tm shift, normalised), % at 9.99 µM | hit rate 1.5% among 340,000;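 active = mean Tm shift, scaled 0 neutral to 100 positive control, at about 1.3% or above, every replicate too, limit read from the data; inconclusive = no clear call, values can overlap the other calls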
Target sequence (Q9HCT0 whole entry, looked up): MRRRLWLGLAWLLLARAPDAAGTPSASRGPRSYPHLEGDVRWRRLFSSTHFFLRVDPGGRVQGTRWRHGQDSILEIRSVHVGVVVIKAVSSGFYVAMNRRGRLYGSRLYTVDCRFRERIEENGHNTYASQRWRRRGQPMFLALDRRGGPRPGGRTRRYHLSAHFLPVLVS
A number is an active result; – = inactive; ? = inconclusive; · = no result shown; [ ] = remark or other dose.

SMILES	HIV Env fusion	FN deposition inh	PAX8 inh HTS	EWS-Fli block	PGC1a acetyl inh	FGF22 binding
CC(C)C(=O)Nc1ccc2c(c1)C(=O)N(C)[C@H]1CC[C@@H](CC(=O)NCCc3ccccc3)O[C@@H]1CO2	–	–	–	–	–	–
O=C(C[C@H]1C=C[C@H](NC(=O)c2cccnc2)[C@@H](CO)O1)NCCN1CCCCC1	·	–	·	·	–	·
Cc1nnc(SC(=O)N2c3ccccc3Sc3ccccc32)s1	69	–	·	·	–	·
O=C(O)c1cc(NS(=O)(=O)c2ccc3ccccc3c2)ccc1O	–	–	–	–	–	·
O=C(N/N=C/c1c[nH]c2ccccc12)c1ccccc1Cl	–	–	–	–	–	–
C/C(=N/NC(=O)CNC(=O)c1cccnc1)c1ccc(Cl)cc1	–	–	–	–	–	–
COC(=O)C1=C(C)NC(=O)NC1c1ccco1 (stereo unspecified)	–	–	–	–	–	43
COc1ccc2c3c([nH]c2c1)[C@H](CO)N(C(=O)C1CCCCC1)CC31CN(Cc2nccs2)C1	·	·	·	–	–	·
CC(C)c1ccc2c(c1)CCC1C(C)(CN)CCCC21C (stereo unspecified)	–	–	–	59	–	–
[O-]/[N+](=C\c1ccccc1)[C@@H]1CCCC[C@@H]1/[N+]([O-])=C/c1ccccc1	·	·	·	·	–	·
O=C(C[C@H]1CC[C@@H]2[C@H](COC[C@H](O)CN2S(=O)(=O)c2cccc(F)c2)O1)NC1CCC1	–	–	–	–	–	–
C[C@H]1CN([C@@H](C)CO)C(=O)c2cc(-c3ccccc3)cnc2O[C@@H]1CN(C)C(=O)c1cccc(F)c1	–	38	·	–	–	·
C[C@H](CO)N1C[C@H](C)[C@@H](CN(C)S(=O)(=O)c2ccc(Cl)cc2)OCCCC[C@H](C)Oc2ccc(NS(=O)(=O)c3ccc(Cl)cc3)cc2C1=O	–	–	87	–	–	–
COc1cccc(-c2nnc(SCC(=O)Nc3cc(C)on3)o2)c1	·	·	·	·	–	·
COc1ccc(Oc2ccc(/C=C/C(=O)c3cccc(OC)c3)cc2[N+](=O)[O-])cc1	·	–	108	–	–	–
COc1ccccc1-c1csc2ncnc(Sc3nnnn3C)c12	–	–	–	–	–	–
NC(=O)c1ccc(NC(=O)COC(=O)CCC(=O)c2ccc(Cl)cc2)cc1	–	–	–	–	·	43
CCc1nc2ccc(C)cc2c(C(=O)Oc2cccc3cccnc23)c1C	–	–	·	·	·	·
C[C@@H]1CN([C@H](C)CO)S(=O)(=O)c2ccc(-c3cccnc3)cc2O[C@H]1CN(C)Cc1ccncc1	–	–	·	–	–	–
Cc1cc2oc(C(=O)Nc3ccc(S(N)(=O)=O)cc3)c(C)c2cc1Cl	–	–	–	–	–	43
O=C(Nc1cc([N+](=O)[O-])ccc1O)c1cccc(NC(=O)c2ccco2)c1	–	–	–	–	–	–
CCN(CC)S(=O)(=O)c1cccc(C(=O)Nc2nc3cc4c(cc3s2)OCCO4)c1	62	·	·	·	–	–
C[C@@H]1CCCCO[C@@H](CN(C)Cc2ccc(Cl)c(Cl)c2)[C@H](C)CN([C@H](C)CO)C(=O)c2cc(NC(=O)c3ccccc3)ccc2O1	–	–	97	–	–	–
C[C@@H]1CN([C@H](C)CO)S(=O)(=O)c2ccc(-c3ccccc3F)cc2O[C@H]1CN(C)C(=O)C1CC1	–	·	·	–	–	–
N#C/C(=C/c1ccc(OCc2ccc(C(=O)O)cc2)c(Br)c1)c1cccc(F)c1	–	–	–	–	96	·
SMILES	HIV Env fusion	FN deposition inh	PAX8 inh HTS	EWS-Fli block	PGC1a acetyl inh	FGF22 binding
CCOC(=O)NC(=O)CSc1nnnn1-c1ccc(Cl)cc1	·	·	·	–	–	–
COc1ccc(CN(C)C[C@H]2Oc3ccc(NC(=O)NC(C)C)cc3C(=O)N([C@H](C)CO)C[C@@H]2C)cc1	–	·	–	·	–	–
Cc1cccc(NC(=O)c2ncn3c2C(=O)N(C)CC3)c1	–	–	–	–	·	43
COC(=O)c1c(-c2ccsc2)sc2ccc(-c3cc(OC)c(OC)c(OC)c3)cc12	59.2	–	–	–	·	–
CCO[C@@H]1OC(C(=O)O)=C[C@H](C2CC2)[C@H]1CCCO	·	–	–	–	–	43.9
COc1cccc(S(=O)(=O)N(C)C[C@H]2OCc3ccccc3-c3c(n(C)c4ccccc34)C(=O)N([C@H](C)CO)C[C@H]2C)c1	–	–	85.8	–	–	–
O=C(COC(=O)c1ccc(Br)o1)NCc1ccc(F)cc1	·	–	–	–	·	27
O=C(Nc1ccccc1)N[C@H]1CC[C@H](CCNS(=O)(=O)c2cccc(F)c2)O[C@H]1CO	–	·	–	–	–	–
COc1ccc(Cl)cc1NC(=O)C(C)NC(c1ccccc1)c1ccccc1 (stereo unspecified)	59.0	–	–	·	–	·
Cc1ccc(-c2nc3ncccc3o2)cc1NC(=S)NC(=O)c1ccco1	–	–	–	–	·	–
Cc1c(-c2cccc(NC(=O)c3ccco3)c2)nc2ncccn12	–	–	–	–	–	44.3
COc1cc(/C=N/N2CCOCC2)ccc1OC(=O)c1ccco1	–	–	–	–	–	43
CN(C)CC(=O)Nc1ccc2c(c1)[C@H]1C[C@H](CC(=O)NCC3CC3)O[C@H](CO)[C@H]1O2	–	–	–	–	–	–
CC(=O)Nc1nc(C)cs1	–	–	–	–	·	–
